Data set [1] can be described thus: Acute toxicity in po dosed CD1 mouse after 7 days. Type of data set: organism-based. As to conditions: in vivo. The gist of the method:
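Male CD1 mice, 20 ± 2 g, oral dosing at 10 mL/kg as an aqueous solution or suspension in 1% Tween 80 in distilled water. At least 10 animals per dose level, observed for 7 days. Oral LD50 calculated by the Litchfield–Wilcoxon method.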

In data set [2] the test system is Mus musculus. Put plainly: Analgesic activity in po dosed CD1 mouse assessed as inhibition of acetic acid-induced writhing administered 30 mins prior to acetic acid challenge measured after 15 mins. Type of data set: functional. Summed up: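 Male CD1 mice, 20 ± 2 g, randomly grouped and dosed orally at several levels (10 mL/kg, 1% Tween 80 vehicle), with at least two groups of six per dose. After 30 min, 0.6% acetic acid was given ip at 10 mL/kg, and writhes were counted per group over 15 min. ED50 (dose halving writhes) was read graphically, with no SEM computed.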
In general terms: An intraperitoneal irritant provokes the stretching counted in writhing tests.

Data set [3] has as its system Mus musculus. Put plainly: Analgesic activity in po dosed OF1 mouse assessed as dose required to double paw licking reaction time after 30 mins by hot plate test. In kind it is functional. Particulars: 0.5 h. Summed up: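 Male OF1 mice, 20 ± 2 g, given oral doses at several levels in 1% Tween 80 at 10 mL/kg, at least 10 per dose. After 30 min each mouse was placed on a metal plate at 56 °C and paw-licking latency was recorded. ED2 (dose doubling latency) was read graphically, with SEM and Dunnett's t versus controls.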
For orientation: Thermal pain tests record how soon the animal reacts.

In data set [4] the test system is Rattus norvegicus. Put plainly: Antiinflammatory activity in po dosed CD1 rat assessed as inhibition of carrageenan-induced paw edema administered 1 hr prior to carrageenan challenge measured after 3 hrs.

This note sets out measurements from ChEMBL document CHEMBL3228025, “Synthesis and analgesic activities of some (4-substituted phenyl-1-piperazinyl)alkyl 2-aminobenzoates and 2-aminonicotinates” (J Med Chem, 1979).

As usually defined, the LD50 is the dose at which mortality reaches 50%. The low end stands for greater toxicity, the high end for lower toxicity. The term ED50 denotes the dose that gives a 50% effect, or the effect in half of the subjects.

On to `O=C(OCCN1CCN(c2ccccc2)CC1)c1ccccc1Nc1ccnc2cc(Cl)ccc12`, for which the LD50 at 168 h in data set [1] stood at 4250 mg/kg. The 50% effective dose (ED50) in data set [2] turned out to be 75 mg/kg. Moreover, the ED2 in data set [3] is 200 mg/kg. For the same compound, the ED40 in data set [4] came to 120 mg/kg.

`O=C(OCCN1CCN(c2ccccc2)CC1)c1ccccc1Nc1ccnc2c(Cl)cccc12`: the LD50 at 168 h in data set [1] was greater than 4000 mg/kg. Also, the median effective dose (ED50) in data set [2] came out at 80 mg/kg. Besides, in data set [3], the ED2 was greater than 250 mg/kg. In data set [4], the ED40 is 300 mg/kg.

As to `O=C(OCCN1CCN(c2ccccc2)CC1)c1ccccc1Nc1ccnc2cc(C(F)(F)F)ccc12`, the LD50 at 168 h in data set [1] was 2500 mg/kg. Moreover, in data set [2], the ED50 is 30 mg/kg. Besides, in data set [3], the ED2 was found to be 300 mg/kg. For the same compound, the ED40 in data set [4] stood at 40 mg/kg.

As to `O=C(OCCN1CCN(c2cccc(SC(F)(F)F)c2)CC1)c1ccccc1Nc1ccnc2cc(C(F)(F)F)ccc12`, in data set [1], the LD50 at 168 h amounted to 3750 mg/kg. In addition, the ED50 in data set [2] was 8 mg/kg. In data set [3], the ED2 is greater than 300 mg/kg. The ED40 in data set [4] came out at 30 mg/kg.

`O=C(OCCN1CCN(c2ccc(Cl)cc2)CC1)c1ccccc1Nc1ccnc2cc(Cl)ccc12`: the LD50 at 168 h in data set [1] was greater than 2000 mg/kg. Besides, in data set [2], the ED50 is 80 mg/kg. Further, in data set [3], the ED2 was greater than 300 mg/kg. In data set [4], the ED40 amounted to 100 mg/kg.

In data set [1], `O=C(OCCCN1CCN(c2ccccc2)CC1)c1ccccc1Nc1ccnc2cc(Cl)ccc12` gave a 50% lethal dose (LD50) at 168 h of 2000 mg/kg. Moreover, the ED50 in data set [2] was found to be 60 mg/kg. Also, in data set [3], the ED2 was determined as 250 mg/kg. For the same compound, the ED40 in data set [4] amounted to 50 mg/kg.

Compound `O=C(OCCN1CCN(c2cccc(SC(F)(F)F)c2)CC1)c1ccccc1Nc1ccnc2c(C(F)(F)F)cccc12` yielded an LD50 at 168 h in data set [1] greater than 3000 mg/kg. The ED50 in data set [2] was 6 mg/kg. Further, the ED2 in data set [3] turned out to be 200 mg/kg. Besides, the ED40 in data set [4] is greater than 100 mg/kg.

`O=C(OCCN1CCN(c2cccc(Cl)c2)CC1)c1ccccc1Nc1ccnc2cc(OC(F)(F)F)ccc12`: the LD50 at 168 h in data set [1] is 4000 mg/kg. Further, the ED50 in data set [2] is 20 mg/kg. In addition, in data set [3], the ED2 was 300 mg/kg. Further, the ED40 in data set [4] was 85 mg/kg.

The compound `CC(CN1CCN(c2ccccc2)CC1)OC(=O)c1ccccc1Nc1ccnc2cc(Cl)ccc12` (stereo unspecified) displayed an LD50 at 168 h in data set [1] greater than 2000 mg/kg. The ED50 in data set [2] worked out at 63 mg/kg. Also, in data set [3], the ED2 amounted to 200 mg/kg. Further, in data set [4], the ED40 is 300 mg/kg.
